According to ChEMBL document CHEMBL1123850, “Estrogenic affinity labels: synthesis, irreversible receptor binding, and bioactivity of aziridine-substituted hexestrol derivatives” (J Med Chem, 1987):
Calls of active or inactive are those of the source. The rule behind the calls is not given here.

Legend:
MCF7 [1] = assay: Effect on 10e-9 M estradiol stimulation of MCF-7 cell proliferation at 3x10E-7M; very weak; format: functional, cell-based; details: Homo sapiens
How it was run: (§1)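 MCF-7 human breast cancer cells kept 1 week in phenol red-free IMEM with 5% charcoal dextran-treated calf serum, then seeded at ca. 0.5 x 10^5 cells/flask. Next day switched to phenol red- and insulin-free medium holding compound, estradiol (10^-9 M), hydroxytamoxifen or 0.1% ethanol vehicle, renewed every 48 h. Cells counted after 8 days. Agonism is growth relative to estradiol; antagonism is suppression of estradiol-stimulated growth.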

MCF7 [2] = assay: Effect on 10e-9 M estradiol stimulation of MCF-7 cell proliferation at 3E-7M: Weak antagonistic; format: functional, cell-based; details: Homo sapiens, filed as antagonist
[3] = molecular target: T1, Estrogen receptor (Ovis aries) (UniProt P49885+Q9TU15); assay: Time dependent irreversible binding to estrogen receptor by inactivation-exchange assay; Good; format: protein assay
MCF7 [4] = assay: Effect on 10e-9 M estradiol stimulation of MCF-7 cell proliferation at 4x10E-8M; Agonist; format: functional, cell-based; details: Homo sapiens, filed as agonist
[5] = molecular target: T1, Estrogen receptor (Ovis aries); assay: Time dependent irreversible binding to estrogen receptor by inactivation-exchange assay; No; format: protein assay
MCF7 [6] = assay: Effect on 10e-9 M estradiol stimulation of MCF-7 cell proliferation at 10e-8 M; format: functional, cell-based; details: Homo sapiens, filed as agonist
MCF7 [7] = assay: Effect on 10e-9 M estradiol stimulation of MCF-7 cell proliferation at 4x10E-8M; Agonistic; format: functional, cell-based; details: Homo sapiens, filed as agonist; how it was run: as §1
[8] = molecular target: T1, Estrogen receptor (Ovis aries); assay: Time dependent irreversible binding to estrogen receptor by inactivation-exchange assay; Weak; format: protein assay
MCF7 [9] = assay: Effect on 10e-9 M estradiol stimulation of MCF-7 cell proliferation at 3x10E-7M; potent agonistic; format: functional, cell-based; details: Homo sapiens, filed as agonist
MCF7 [10] = assay: Effect on 10e-9 M estradiol stimulation of MCF-7 cell proliferation at 3x10E-8M; Agonistic; format: functional, cell-based; details: Homo sapiens, filed as agonist
MCF7 [11] = assay: Effect on 10e-9 M estradiol stimulation of MCF-7 cell proliferation at 3x10E-7M;weak agonistic; format: functional, cell-based; details: Homo sapiens, filed as partial agonist; how it was run: as §1

SMILES: CC[C@H](c1ccc(O)cc1)[C@@H](CCCCN1CCNCC1)c1ccc(O)cc1
- Activity (MCF7 [1]): inactive

SMILES: CC[C@H](c1ccc(O)cc1)[C@@H](CCCCN1CC1)c1ccc(O)cc1
- Activity (MCF7 [2]): Partial antagonist
- Irreversible binding [3]: Time-dependent effect

SMILES: CC[C@H](c1ccc(O)cc1)[C@@H](CSCCN1CC1)c1ccc(O)cc1
- Activity (MCF7 [4]): Agonist
- Irreversible binding [5]: inactive

SMILES: CC[C@H](c1ccc(O)cc1)[C@@H](C(=O)CCCCN1CC1)c1ccc(O)cc1
- Activity (MCF7 [6]): Agonist
- Irreversible binding [3]: Time-dependent effect

SMILES: CC[C@H](c1ccc(O)cc1)[C@@H](CSCCCN(C)C)c1ccc(O)cc1
- Activity (MCF7 [7]): Agonist

SMILES: CC[C@H](c1ccc(O)cc1)[C@@H](C(=O)OCCCN1CC1)c1ccc(O)cc1
- Irreversible binding [8]: Partially active
- Activity (MCF7 [9]): Agonist

SMILES: CC[C@H](c1ccc(O)cc1)[C@@H](CSCCCN1CC1)c1ccc(O)cc1
- Activity (MCF7 [10]): Agonist
- Irreversible binding [3]: Time-dependent effect

SMILES: CC[C@H](c1ccc(O)cc1)[C@@H](C(=O)OCCN1CC1)c1ccc(O)cc1
- Irreversible binding [8]: Partially active
- Activity (MCF7 [9]): Agonist

SMILES: CC[C@H](c1ccc(O)cc1)[C@@H](C(=O)N1CC1)c1ccc(O)cc1
- Irreversible binding [5]: inactive
- Activity (MCF7 [9]): Agonist

SMILES: CC[C@H](c1ccc(O)cc1)[C@@H](C(=O)CCCCN(C)C)c1ccc(O)cc1
- Activity (MCF7 [11]): Partial agonist
